An excerpt weighted towards active compounds, which were near 2.5% of everything screened.
MEKK2wt PB1 HTS: raises or lowers MEK5 binding to wildtype human MEKK2 PB1 domain; bead flow cytometry, Alexa488-MEK5 binding to MEKK2 WT; actives lie on both sides; binding response (% of control), % at 10 µM; 290,000 compounds, 1.1% hits; AID 1531; in the data active means binding response below about 67% or above about 130%
UCH37 DUB inh: inhibitors of human deubiquitinating enzyme UCH37; purified proteasome/UCH37, Ub-AMC cleavage fluorescence; 330,000 compounds, 0.33% hits; AID 588478; inhibition, % (test concentration not listed);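 active means mean inhibition over replicate wells above about 20%, limit read from the data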;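 further: 0% = compound-free wells with enzyme and 100% = wells lacking proteasome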
Target sequence (Q9Y5K5 whole entry, looked up): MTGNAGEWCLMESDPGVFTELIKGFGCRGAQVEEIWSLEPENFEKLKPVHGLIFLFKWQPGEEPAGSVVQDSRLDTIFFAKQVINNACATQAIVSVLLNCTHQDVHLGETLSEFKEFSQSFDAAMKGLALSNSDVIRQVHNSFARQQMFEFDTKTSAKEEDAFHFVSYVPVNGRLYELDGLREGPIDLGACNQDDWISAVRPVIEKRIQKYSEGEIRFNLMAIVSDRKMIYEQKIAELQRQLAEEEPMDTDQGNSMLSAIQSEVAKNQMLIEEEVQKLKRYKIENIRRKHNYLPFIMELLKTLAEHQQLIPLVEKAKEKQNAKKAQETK
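Material: Human UCH37 enzyme supplied as purified proteasome complex | Schedule: 30 min compound-proteasome preincubation then 25 min substrate reaction, room temperature | Detection: AMC fluorescence from Ub-AMC cleavage, excitation 355 nm, emission 460 nm | Benchmarks: Wells without proteasome as full block, compound-free enzyme plus substrate as uninhibited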
MEKK3 PB1 HTS: MEKK3-MEK5 PB1 interaction, increase or decrease; Q99759; bead-based flow cytometry, Alexa488-MEK5 binding to MEKK3; actives lie on both sides; 0 = blocked by unlabeled MEK5, 100 = vehicle; binding response (% of control), % at 10 µM; 290,000 compounds, 1.4% hits; AID 1529;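 active means binding response more than 3 SD above or below the average of its plate-row segment, actives on both sides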;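 further: Alexa488 bead fluorescence after subtracting the streptavidin-only scavenger bead signal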
MEKK2 mut-MEK5: signal of MEK5 binding to mutant human MEKK2 PB1 domain; 290,000 compounds, 0.35% hits; bead flow cytometry, Alexa488-MEK5 binding to MEKK2 mutant; percent response, % at 10 µM; AID 1530; in the data active means percent response above about 24%, passing the limit was not always enough
T cell HTS: modulates CD8 T cell binding to vesicles. response (vesicle binding), % at 7 µM. 330,000 compounds, 0.068% hits. 2C CD8+ T cell-vesicle binding, flow cytometry; hits give low values;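 active means response, share of CD8 T cells binding vesicles, and their 90th percentile fluorescence all below set limits, cut at about 80% in these data, passing the limit was not always enough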;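 further: values below 100% mean blocked vesicle binding to the CD8+ T cells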
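Material: murine 2C transgenic CD8+ T lymphocytes / Also added: QL9-peptide-loaded Drosophila micro-vesicles bearing Ld, ICAM-1 and B7-1 / Schedule: binding step 1.5 h, 37 °C, antibody labelling 20 min, ice / Signal: flow cytometry, PE anti-B7-1 (FL2) versus Alexa647 anti-CD8 (FL8), PFA-fixed / Evaluation: percent CD8+ FL2 mean versus row control / Benchmarks: naked versus QL9-loaded vesicles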
Rce1 inhib: inhibitors of yeast Ras-converting enzyme. Q03530. AID 2563. 290,000 compounds, 0.27% hits. yeast membranes, quenched prenylated peptide cleavage fluorescence. calls only;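 active means fall in fluorescence gain of 50% or more versus controls, with final raw signal at or below 3038400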;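 further: plate controls were neutral control wells for no effect and wells lacking membranes for full effect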
MEKK2wt confirm: raises or lowers MEK5 binding to wildtype human MEKK2, retest. bead flow cytometry, Alexa488-MEK5 binding to MEKK2 WT; actives lie on both sides. binding response (% of control), % at 10 µM. shares compounds with MEKK3 PB1 HTS. 5,900 compounds, 2.4% hits. AID 1892; in the data active means binding response below about 16% or above about 210%; inactive means in between
MEKK2mut-MEK5: signal of MEK5 binding to mutant human MEKK2, retest; shares compounds with MEKK3 PB1 HTS; 5,900 compounds, 2% hits; AID 1893; percent response, % at 10 µM; bead flow cytometry, Alexa488-MEK5 binding to MEKK2 mutant; in the data active means percent response mostly above about 71%, no sharp cut-off; inactive means mostly below about 38%;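 further: higher means compound restores mutant binding toward wildtype level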
MEKK3 confirm: confirmation of inhibitors of MEK5 binding to human MEKK3; shares compounds with MEKK3 PB1 HTS; bead flow cytometry, Alexa488-MEK5 binding to MEKK3; hits give low values; binding response (% of control), % at 10 µM; 5,900 compounds, 1.8% hits;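 active means binding response below 72% of control, or above a set upper limit, though filed actives all read lower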;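 further: 100% = DMSO only wells and 0% = binding blocked by excess unlabeled MEK5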
Numbers without * were called inactive; i = inactive; nt = not tested or not shown; [ ] = dose if it differs, or a comment.

SMILES	MEKK2wt PB1 HTS	UCH37 DUB inh	MEKK3 PB1 HTS	MEKK2 mut-MEK5	T cell HTS	Rce1 inhib	MEKK2wt confirm	MEKK2mut-MEK5	MEKK3 confirm
CCOC(=O)c1cnc2ccccc2c1NCCO	99	3	87	-3	461	i	nt	nt	nt
COc1ccc(-n2cc(CN[C@H]3CCCCNC3=O)c(-c3cccc(F)c3)n2)cc1	114	2	104	14	490	i	nt	nt	nt
COc1ccccc1CNCC(O)(c1ccc(Cl)cc1)c1ccc(Cl)cc1	163*	2	104	21	672	i	146	25	102
N/C(=N\OS(=O)(=O)c1ccc2ccccc2c1)c1cccnc1	104	1	83	1	195	i	nt	nt	nt
COc1ccc(CCC(=O)Nc2ccc(C)c([N+](=O)[O-])c2)cc1	106	4	161*	1	198	i	102	4	100
O=C(NC(NC(=O)c1c(F)cccc1F)c1ccc([N+](=O)[O-])cc1)c1c(F)cccc1F	100	2	101	5	83	i	nt	nt	nt
CCCCCc1ccc(OCCCC[n+]2ccccc2)c(CCCCC)c1	164*	9	105	28	364	i	158	25	111
CCOc1ccccc1NC(=O)NCc1cccnc1	49	1	43*[inhibitor]	-16	412	i	96	-5	99
COc1cc(CNCCc2ccccc2)cc(Br)c1OCC(=O)Nc1ccccc1C	182*	3	95	33	270	i	137	15	106
CCN(CC)CCN(C(=O)c1ccc2c(c1)CCCC2)c1nc2ccc(OC)cc2s1	130	3	106	18	252	i	nt	nt	nt
O=c1[nH]c(Nc2ccc3c(c2)OCCO3)nnc1Cc1ccc(Cl)cc1	106	2	129*	3	161	nt	94	-8	97
CCc1nc(C)ccc1OC(=O)C12CC3CC(CC(C3)C1)C2	138*	0	106	3	145	i	92	-10	94
CCN(CC)c1ccc(C=NNC(=O)c2ccc3nc[nH]c3c2)c(O)c1	nt	-22	nt	nt	nt	nt	nt	nt	nt
CN1c2ccccc2C(O)=C(C(=S)Nc2ccc(F)c(Cl)c2)S1(=O)=O	129	14	130*	8	372	i	96	9	103
O=C(Nc1ccc(Cl)c(C(F)(F)F)c1)NC1CC2CCCC(C1)N2Cc1ccccc1 (stereo not given)	215*	5	106	7	380	i	171	33	106
COc1ccc(NC(=O)N(Cc2cccs2)Cc2cc3cc4c(cc3[nH]c2=O)OCO4)cc1	100	nt	137*	1	222	i	99	2	104
O=C(Nc1ccc(OC(F)F)cc1)Nc1cccc(C(F)(F)F)c1	209*	2	113	17	487	i	115	-1	93
COc1cccc2cc(C(C)=NNc3nc(-c4cc(C)ccc4C)cs3)c(=O)oc12	nt	7	nt	nt	nt	nt	nt	nt	nt
CCOC(=O)c1c(NC(=O)CNCC(O)CO)sc(C)c1C (stereo not given)	101	-19	101	0	338	i	nt	nt	nt
O=C(CCCCCNC(=O)c1ccccc1)NN=Cc1ccccc1O	nt	-23	nt	nt	nt	nt	nt	nt	nt
Cc1nc2ccccc2c(=O)n1N=Cc1ccccc1O	nt	-3	nt	nt	nt	nt	nt	nt	nt
CCc1nc(N2CCN(C(=O)CCl)CC2)c2c3c(sc2n1)CC(C)CC3 (stereo not given)	153*	nt	111	39*	286	i	141	25	100
COC(=O)c1ccc(COc2ccccc2C=NNC(N)=O)o1	nt	1	nt	nt	nt	nt	nt	nt	nt
COC(=O)c1sc(NC(=O)COc2ccc(OC)cc2)nc1C	102	-1	105	13	285	i	nt	nt	nt

Screens deposited in PubChem BioAssay by several laboratories.
